Values after ≈ are worked out from the molar mass of the structure shown.
Experiments:
[1] = Lipophilicity, log D of compound at pH 7.4; format: physicochemical; details: buffer
[2] = Apparent permeability in dog MDCK2 cells at pH 7.4; format: ADME, cell-based, Canis lupus familiaris, MDCK-II; details: MDCK
Outline: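 Passive permeability across MDCK-II cells; mean apparent permeability reported.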

[3] = Intrinsic clearance in human liver microsome; format: ADME; details: liver microsomes, read-out: CLH
[4] = AUC infinity in Sprague-Dawley rat at 3 mg/kg, po; format: ADME, organism-based; set-up: dose 3 mg/kg, route oral, time infinity; details: in vivo
Outline: (§1)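 Sprague-Dawley rats dosed orally at 3 mg/kg, with intravenous reference at 1 mg/kg.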

[5] = Oral bioavailability in Sprague-Dawley rat at 3 mg/kg; format: ADME, organism-based; details: in vivo; outline: as §1
[6] = Half life in Sprague-Dawley rat at 1 mg/kg, iv; format: ADME, organism-based; details: in vivo
[7] = Cmax in Sprague-Dawley rat at 3 mg/kg, po; format: ADME, organism-based; set-up: dose 3 mg/kg, route oral; details: in vivo; outline: as §1
[8] = Aqueous solubility of compound in pH 6.5 buffer; format: physicochemical
Outline: (§2)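 Solubility measured on crystalline material at pH 6.5 and pH 2.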

[9] = Aqueous solubility of compound in pH 2 buffer; format: physicochemical; outline: as §2
[10] = Intrinsic clearance in human hepatocytes per million cells; format: ADME, cell-based, Hepatocyte; details: read-out: CLH
[11] = Clearance in Sprague-Dawley rat plasma at 1 mg/kg, iv; format: ADME, organism-based
[12] = Volume of distribution in Sprague-Dawley rat at 1 mg/kg, iv; format: ADME, organism-based; details: in vivo

Row | logD [1] | SMILES | further results
1 | 2.35 | C[C@@H]1[C@@H]2CN(c3nc(Nc4cnn(C)c4)ncc3F)C[C@]12NC(=O)[C@@H]1C[C@H]1C#N | Papp [2]: 12.9 ×10⁻⁶ cm/s
2 | 2.92 | C[C@@H]1[C@@H]2CN(c3nc(Nc4cnn(C)c4)ncc3F)C[C@]12NC(=O)[C@H]1CC1(F)F | –
3 | 1.75 | O=C(N[C@]12C[C@H]1CN(c1nc(Nc3cnn(CCO)c3)ncc1F)C2)C1CC1 | –
4 | 2.65 | C[C@@H]1[C@@H]2CN(c3nc(Nc4cnn(C)c4)ncc3F)C[C@]12NC(=O)[C@@H]1CC1(F)F | microsomal CLint [3]: < 8 µL/min/mg; AUC(0-inf) [4]: 2030 ng·h/mL; bioavailability [5]: 54%; half-life [6]: 1.4 h; Cmax [7]: 614 ng/mL; solubility [8]: 140 µg/mL (≈ 344 µM); solubility [9]: > 15000 µg/mL; hepatocyte CLint [10]: 3.45 µL/min/1e6 cells; Papp [2]: 17 ×10⁻⁶ cm/s; clearance [11]: 13 mL/min/kg; Vd [12]: 1.2 L/kg
5 | 1.75 | C[C@@H]1[C@@H]2CN(c3nc(Nc4cnn(CCO)c4)ncc3F)C[C@]12NC(=O)[C@H]1C[C@@H]1C#N | Papp [2]: 1.2 ×10⁻⁶ cm/s
6 | 1.8 | CCNC(=O)c1ccc(Nc2nccc(N3CC4CCC(C3)N4C(=O)C3CC3)n2)cc1 | –
7 | 1.43 | N#C[C@H]1C[C@@H]1C(=O)N[C@@]12C[C@@H]1CN(c1nc(Nc3cnn(CCO)c3)ncc1F)C2 | –
8 | 1.8 | O=C(C1CC1)N1C2CCC1CN(c1nc(Nc3cnn(CCO)c3)ncc1F)C2 | –
9 | 1.74 | O=C(N[C@@]12C[C@@H]1CN(c1nc(Nc3cnn(CCO)c3)ncc1F)C2)C1CC1 | –
10 | 1.4 | N#C[C@@H]1C[C@H]1C(=O)N[C@@]12C[C@@H]1CN(c1nc(Nc3cnn(CCO)c3)ncc1F)C2 | –
11 | 1.71 | C[C@@H]1[C@@H]2CN(c3nc(Nc4cnn(CCO)c4)ncc3F)C[C@]12NC(=O)[C@@H]1C[C@H]1C#N | –
12 | 1.7 | CCNC(=O)c1ccc(Nc2nccc(N3CC4CC(C3)N4C(=O)C3CC3)n2)cc1 | –
13 | 2.1 | C[C@@H]1[C@@H]2CN(c3nc(Nc4cnn(CCO)c4)ncc3F)C[C@]12NC(=O)C1CC1 | –
14 | 2.32 | C[C@@H]1[C@@H]2CN(c3nc(Nc4cnn(C)c4)ncc3F)C[C@]12NC(=O)[C@H]1C[C@@H]1C#N | Papp [2]: 13.8 ×10⁻⁶ cm/s

From ChEMBL document CHEMBL4619733, “Design and optimization of a series of 4-(3-azabicyclo[3.1.0]hexan-3-yl)pyrimidin-2-amines: Dual inhibitors of TYK2 and JAK1” (Bioorg Med Chem, 2020)
